Results from ChEMBL document CHEMBL1123452, “Synthesis and hypolipidemic activities of 5-thienyl-4-oxazoleacetic acid derivatives” (1986).

Columns and labels:
[1] = species on record: Rattus norvegicus; assay: Percent decrease in triglyceride (TG) after 7 days at 0.05 percent in the diet of SD male rats in comparison to control animals; type: functional
Procedure, shortened: (§1)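 Normal SD male rats, five per group. Compound mixed into CE-2 powder diet at 50 mg/100 g (mg %), fed ad libitum for 7 days; controls received plain CE-2 powder. Total serum cholesterol measured by the Zak method and triglyceride by the Van Handel method after the feeding period. Activity expressed as percent depression versus the control-group mean. Single experiments.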

[2] = species on record: Rattus norvegicus; assay: Percent decrease in serum cholesterol (Cho) after 7 days at 0.05 percent in the diet of SD male rats in comparison to control animals; type: functional; procedure, shortened: as §1

| Structure (SMILES) | Reduction [1] | Reduction [2] |
| --- | --- | --- |
| CCCCCOC(=O)Cc1nc(-c2ccccc2)oc1-c1ccsc1 | 30% | 20% |
| CCCCCOC(=O)Cc1nc(-c2ccc(F)cc2)oc1-c1ccsc1 | 20% | 13% |
| CCCCCCCCOC(=O)Cc1nc(-c2ccc(F)cc2)oc1-c1ccsc1 | 13% | 12% |
| CCOC(=O)Cc1nc(-c2ccc(Br)cc2)oc1-c1ccc(F)cc1 | -5% | 12% |
| O=C(OCc1nc(-c2ccc(F)cc2)oc1-c1ccsc1)c1cccnc1 | 17% | 0% |
| CCOC(=O)Cc1nc(-c2ccc(C)cc2)oc1-c1cccs1 | -14% | 9% |
| CCOC(=O)Cc1nc(-c2ccccc2)oc1-c1cccs1 | 7% | 11% |
| O=C(O)Cc1nc(-c2ccc(Cl)c(Cl)c2)oc1-c1ccsc1 | 34% | 9% |
| CCOC(=O)Cc1nc(-c2ccc(Cl)cc2)oc1-c1ccc(Br)s1 | 20% | 0% |
| NC(=O)Cc1nc(-c2ccc(F)cc2)oc1-c1ccsc1 | 13% | 19% |
| O=C(O)Cc1nc(-c2ccsc2)oc1-c1ccc(F)cc1 | 31% | 13% |
| O=C(O)Cc1nc(-c2ccc(Br)cc2)oc1-c1ccccc1 | -14% | 4% |
| O=C(O)Cc1nc(-c2ccccc2)oc1-c1ccsc1 | 41% | 15% |
| COC(=O)Cc1nc(-c2ccc(Cl)cc2)oc1-c1ccsc1 | 29% | 14% |
| CCN(CC)C(=O)Cc1nc(-c2ccc(F)cc2)oc1-c1ccsc1 | 2% | -2% |
| CCOC(=O)Cc1nc(-c2ccc(C)cc2)oc1-c1ccsc1 | 4% | 5% |
| CCOC(=O)Cc1nc(-c2ccc(C)cc2)oc1-c1ccccc1 | -18% | 5% |
| CC(C)OC(=O)Cc1nc(-c2ccc(Cl)cc2)oc1-c1ccsc1 | 29% | 9% |
| O=C(O)Cc1nc(-c2ccccc2)oc1-c1ccccc1 | 20% | 6% |
| COc1ccc(-c2nc(CC(=O)O)c(-c3ccsc3)o2)cc1 | 26% | 3% |
| CCCCCOC(=O)Cc1nc(-c2ccc(Cl)cc2)oc1-c1ccsc1 | 45% | 19% |
| O=C(O)Cc1nc(-c2ccccc2Cl)oc1-c1ccsc1 | 22% | 1% |
| CCCCOC(=O)Cc1nc(-c2ccc(Cl)cc2)oc1-c1ccsc1 | 17% | 22% |
| CCOC(=O)Cc1nc(-c2ccc(F)cc2)oc1-c1cccs1 | 31% | 17% |
| CCOC(=O)Cc1nc(-c2ccc(Cl)cc2)oc1-c1cccs1 | -10% | 15% |
| OCc1nc(-c2ccc(F)cc2)oc1-c1ccsc1 | -34% | -10% |

| Structure (SMILES) | Reduction [1] | Reduction [2] |
| --- | --- | --- |
| CCCCNC(=O)Cc1nc(-c2ccc(F)cc2)oc1-c1ccsc1 | 13% | -8% |
| CCOC(=O)Cc1nc(-c2ccc(F)cc2)oc1-c1ccccc1 | -4% | 3% |
| O=C(O)Cc1nc(-c2ccc(Cl)cc2)oc1-c1ccccc1 | 14% | 6% |
| O=C(O)Cc1nc(-c2ccc(F)cc2)oc1-c1cccs1 | 27% | 17% |
| O=C(OCCc1nc(-c2ccc(F)cc2)oc1-c1ccsc1)c1cccnc1 | 3% | -2% |
| CCOC(=O)Cc1nc(-c2ccc(F)cc2)oc1-c1ccc(F)cc1 | 39% | 7% |
| CCOC(=O)Cc1nc(-c2ccc(OC)cc2)oc1-c1ccccc1 | 15% | 0% |
| CCOC(=O)Cc1nc(-c2ccc(Cl)cc2)oc1-c1ccccc1 | -12% | 7% |
| O=C(O)Cc1nc(-c2ccc(F)cc2)oc1-c1ccsc1 | 39% | 23% |
| C=CCOC(=O)Cc1nc(-c2ccc(Cl)cc2)oc1-c1ccsc1 | 39% | 11% |
| CCOC(=O)Cc1nc(-c2ccc(Br)cc2)oc1-c1ccccc1 | -7% | 10% |
| Cc1ccc(-c2nc(CC(=O)O)c(-c3ccsc3)o2)cc1 | 14% | 9% |
| CCOC(=O)CCc1nc(-c2ccc(Cl)cc2)oc1-c1ccsc1 | 34% | 0% |
| CCOC(=O)Cc1nc(-c2ccccc2Cl)oc1-c1ccsc1 | 15% | -5% |
| O=C(O)c1ncoc1-c1ccccc1 | 11% | 2% |
| CCCCCCCCCCCCCCCCCCOC(=O)Cc1nc(-c2ccc(F)cc2)oc1-c1ccsc1 | 26% | 18% |
| CCOC(=O)Cc1nc(-c2ccc(F)cc2)oc1-c1ccsc1 | 41% | 19% |
| CCOC(=O)C(C)c1nc(-c2ccc(F)cc2)oc1-c1ccsc1 (configuration not stated) | 19% | 6% |
| CCOC(=O)Cc1nc(-c2ccsc2)oc1-c1ccc(F)cc1 | 15% | 11% |
| CCOC(=O)Cc1nc(-c2ccc(OC)cc2)oc1-c1ccsc1 | 0% | 4% |
| O=C(O)Cc1nc(-c2ccc(Cl)cc2)oc1-c1cccs1 | 38% | 16% |
| O=C(Cc1nc(-c2ccc(Cl)cc2)oc1-c1ccsc1)OCc1cccnc1 | 3% | 13% |
| NC(=O)Cc1nc(-c2ccccc2)oc1-c1ccsc1 | 3% | 20% |
| CCOC(=O)c1nc(-c2ccccc2)oc1-c1ccccc1 | -30% | 9% |
| O=C(O)Cc1nc(-c2ccccc2)oc1-c1cccs1 | 28% | -4% |
| CCCCCCCCCCCCOC(=O)Cc1nc(-c2ccc(F)cc2)oc1-c1ccsc1 | 34% | 18% |

| Structure (SMILES) | Reduction [1] | Reduction [2] |
| --- | --- | --- |
| O=C(O)Cc1nc(-c2cccc(Cl)c2)oc1-c1ccsc1 | 38% | 7% |
| CCOC(=O)Cc1nc(-c2ccc(Cl)cc2)oc1-c1ccc(F)cc1 | 3% | 22% |
| CCOC(=O)Cc1nc(-c2cccc(Cl)c2)oc1-c1ccsc1 | 61% | 8% |
| CC(C)OC(=O)Cc1nc(-c2ccc(F)cc2)oc1-c1ccsc1 | 27% | 8% |
| O=C(O)CCc1nc(-c2ccc(Cl)cc2)oc1-c1ccsc1 | 51% | 5% |
| O=C(O)Cc1nc(-c2ccc(Cl)cc2)oc1-c1ccsc1 | 43% | 16% |
| CCOC(=O)Cc1nc(-c2ccc(Cl)c(Cl)c2)oc1-c1ccsc1 | 17% | 14% |
| CCOC(=O)Cc1nc(-c2cc(OC)c(OC)c(OC)c2)oc1-c1ccccc1 | -19% | 0% |
| O=C(Cc1nc(-c2ccc(Cl)cc2)oc1-c1ccsc1)OCC(O)CO (configuration not stated) | 43% | 15% |
| Cc1ccc(-c2oc(-c3ccc(Cl)cc3)nc2CC(=O)O)s1 | -4% | 9% |
| CC(C(=O)O)c1nc(-c2ccc(F)cc2)oc1-c1ccsc1 (configuration not stated) | 40% | 6% |
| CCc1nc(-c2ccc(F)cc2)oc1-c1ccsc1 | 20% | -4% |
| CCCCOC(=O)Cc1nc(-c2ccc(F)cc2)oc1-c1ccsc1 | 19% | 20% |
| COC(=O)c1nc(-c2ccc(F)cc2)oc1-c1ccsc1 | 16% | 5% |
| CCCCOC(=O)Cc1nc(-c2ccccc2)oc1-c1ccsc1 | 21% | 15% |
| CCOC(=O)Cc1nc(-c2ccccc2)oc1-c1ccccc1 | 6% | 13% |
| CCOC(=O)Cc1nc(-c2ccc(Cl)cc2)oc1-c1ccsc1 | 47% | 16% |
| C=CCc1nc(-c2ccc(F)cc2)oc1-c1ccsc1 | 3% | -2% |
| CCOC(=O)Cc1nc(-c2ccccc2)oc1-c1ccsc1 | 41% | 15% |
| CCOC(=O)Cc1nc(-c2ccc(Cl)cc2)oc1-c1ccc(C)s1 | 39% | 4% |
| CCNC(=O)Cc1nc(-c2ccc(F)cc2)oc1-c1ccsc1 | 23% | -5% |
| NC(=O)Cc1nc(-c2ccc(Cl)cc2)oc1-c1ccsc1 | 12% | 16% |
| OCCc1nc(-c2ccc(F)cc2)oc1-c1ccsc1 | 1% | 4% |
| CCOC(=O)C(C)(C)Oc1ccc(Cl)cc1 [CLOFIBRATE] | 16% | 15% |
